# According to ChEMBL document CHEMBL3769341, “Discovery and Characterization of GSK2801, a Selective Chemical Probe for the Bromodomains BAZ2A and BAZ2B” (J Med Chem, 2016):
# The source made the active and inactive calls. No cut-off for these calls is given here.
# Assays:
# [1] = molecular target: Bromodomain-containing protein 9 (Homo sapiens) (UniProt Q9H8M2); experiment: Binding affinity to biotinylated C-terminal Avi/His-TEV-fused BRD9 (unknown origin) expressed in Escherichia coli by isothermal titration calorimetric analysis
# Chain of Bromodomain-containing protein 9 (Homo sapiens) (Q9H8M2 whole entry, the tested form may be a part): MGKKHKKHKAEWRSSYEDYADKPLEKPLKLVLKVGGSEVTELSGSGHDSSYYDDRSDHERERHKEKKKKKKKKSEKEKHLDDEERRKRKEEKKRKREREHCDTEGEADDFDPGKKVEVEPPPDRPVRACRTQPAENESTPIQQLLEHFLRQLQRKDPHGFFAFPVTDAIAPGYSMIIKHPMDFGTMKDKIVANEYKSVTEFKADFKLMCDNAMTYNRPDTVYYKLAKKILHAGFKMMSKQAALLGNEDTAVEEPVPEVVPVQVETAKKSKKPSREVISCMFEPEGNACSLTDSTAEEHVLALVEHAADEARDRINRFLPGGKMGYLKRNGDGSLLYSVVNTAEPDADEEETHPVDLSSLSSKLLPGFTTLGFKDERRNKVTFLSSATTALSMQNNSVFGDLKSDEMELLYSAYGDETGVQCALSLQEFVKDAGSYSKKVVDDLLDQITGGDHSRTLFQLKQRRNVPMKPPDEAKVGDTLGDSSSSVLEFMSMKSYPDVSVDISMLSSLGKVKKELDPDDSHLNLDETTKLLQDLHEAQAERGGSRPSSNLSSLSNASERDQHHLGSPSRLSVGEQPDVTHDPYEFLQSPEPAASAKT
# [2] = molecular target: Histone-lysine N-methyltransferase ASH1L (Homo sapiens) (UniProt Q9NR48); experiment: Binding affinity to biotinylated ASH1L bromodomain (unknown origin) expressed in Escherichia coli at 0.2 to 1 uM by Biolayer Interferometric analysis
# Method in brief: (§1)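 Bromodomains carrying a BirA biotin ligase targeting sequence, coexpressed with BirA in bacteria to give homogeneous in vivo biotin labelling, checked by mass spectrometry. Biotinylated proteins probed by biolayer interferometry with compound at two concentrations, 0.2 and 1.0 μM.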
# [3] = molecular target: ATPase family AAA domain-containing protein 2 (Homo sapiens) (UniProt Q6PL18); experiment: Binding affinity to biotinylated ATAD2 (unknown origin) expressed in Escherichia coli at 0.2 to 1 uM by Biolayer Interferometric analysis; method in brief: as §1
# [4] = molecular target: Tyrosine-protein kinase BAZ1B (Homo sapiens) (UniProt Q9UIG0); experiment: Binding affinity to biotinylated BAZ1B (unknown origin) expressed in Escherichia coli at 0.2 to 1 uM by Biolayer Interferometric analysis; method in brief: as §1
# [5] = molecular target: Bromodomain-containing protein 1 (Homo sapiens) (UniProt O95696); experiment: Binding affinity to biotinylated BRD1 (unknown origin) expressed in Escherichia coli at 0.2 to 1 uM by Biolayer Interferometric analysis; method in brief: as §1
# [6] = molecular target: Bromodomain-containing protein 2 (Homo sapiens) (UniProt P25440); experiment: Binding affinity to biotinylated BRD2 bromodomain-1 (unknown origin) expressed in Escherichia coli at 0.2 to 1 uM by Biolayer Interferometric analysis; method in brief: as §1
# Chain of Bromodomain-containing protein 2 (Homo sapiens) (P25440 whole entry, looked up): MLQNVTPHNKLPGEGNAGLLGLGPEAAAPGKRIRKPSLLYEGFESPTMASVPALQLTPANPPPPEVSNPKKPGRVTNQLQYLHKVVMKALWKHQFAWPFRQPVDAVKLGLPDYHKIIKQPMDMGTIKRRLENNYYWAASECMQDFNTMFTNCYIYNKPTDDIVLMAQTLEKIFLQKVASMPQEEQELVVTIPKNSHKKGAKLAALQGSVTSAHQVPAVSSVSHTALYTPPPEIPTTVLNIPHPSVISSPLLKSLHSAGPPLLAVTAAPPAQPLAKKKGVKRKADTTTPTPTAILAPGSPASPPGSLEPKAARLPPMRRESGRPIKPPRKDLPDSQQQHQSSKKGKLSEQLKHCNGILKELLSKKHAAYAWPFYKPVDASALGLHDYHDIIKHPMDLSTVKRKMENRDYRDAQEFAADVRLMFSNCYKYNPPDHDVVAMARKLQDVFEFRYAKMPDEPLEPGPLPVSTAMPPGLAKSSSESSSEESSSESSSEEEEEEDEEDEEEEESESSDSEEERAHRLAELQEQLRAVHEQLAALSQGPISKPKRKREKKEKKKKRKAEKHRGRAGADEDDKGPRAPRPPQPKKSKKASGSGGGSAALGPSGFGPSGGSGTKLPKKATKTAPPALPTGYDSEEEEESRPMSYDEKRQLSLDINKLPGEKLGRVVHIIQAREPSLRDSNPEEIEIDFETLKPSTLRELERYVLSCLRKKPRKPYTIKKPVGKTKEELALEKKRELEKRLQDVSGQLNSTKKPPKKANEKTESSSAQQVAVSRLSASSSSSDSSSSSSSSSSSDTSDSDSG
# [7] = molecular target: Bromodomain-containing protein 2 (Homo sapiens) (UniProt P25440); experiment: Binding affinity to biotinylated BRD2 bromodomain-2 (unknown origin) expressed in Escherichia coli at 0.2 to 1 uM by Biolayer Interferometric analysis; method in brief: as §1
# [8] = molecular target: Bromodomain-containing protein 3 (Homo sapiens) (UniProt Q15059); experiment: Binding affinity to biotinylated BRD3 bromodomain-1 (unknown origin) expressed in Escherichia coli at 0.2 to 1 uM by Biolayer Interferometric analysis; method in brief: as §1
# [9] = molecular target: Bromodomain-containing protein 3 (Homo sapiens) (UniProt Q15059); experiment: Binding affinity to biotinylated BRD3 bromodomain-2 (unknown origin) expressed in Escherichia coli at 0.2 to 1 uM by Biolayer Interferometric analysis; method in brief: as §1
# [10] = molecular target: Bromodomain-containing protein 4 (Homo sapiens) (UniProt O60885); experiment: Binding affinity to biotinylated BRD4 bromodomain-1 (unknown origin) expressed in Escherichia coli at 0.2 to 1 uM by Biolayer Interferometric analysis; method in brief: as §1
# [11] = molecular target: Bromodomain-containing protein 4 (Homo sapiens) (UniProt O60885); experiment: Binding affinity to biotinylated BRD4 bromodomain-2 (unknown origin) expressed in Escherichia coli at 0.2 to 1 uM by Biolayer Interferometric analysis; method in brief: as §1
# [12] = molecular target: Bromodomain-containing protein 7 (Homo sapiens) (UniProt Q9NPI1); experiment: Binding affinity to biotinylated BRD7 (unknown origin) expressed in Escherichia coli at 0.2 to 1 uM by Biolayer Interferometric analysis; method in brief: as §1
# [13] = molecular target: Bromodomain testis-specific protein (Homo sapiens) (UniProt Q58F21); experiment: Binding affinity to biotinylated BRDT bromodomain-1 (unknown origin) expressed in Escherichia coli at 0.2 to 1 uM by Biolayer Interferometric analysis; method in brief: as §1
# [14] = molecular target: Bromodomain testis-specific protein (Homo sapiens) (UniProt Q58F21); experiment: Binding affinity to biotinylated BRDT bromodomain-2 (unknown origin) expressed in Escherichia coli at 0.2 to 1 uM by Biolayer Interferometric analysis; method in brief: as §1
# Peregrin (Homo sapiens) = Peregrin (Homo sapiens) (UniProt P55201); experiment: Binding affinity to biotinylated BRPF1 bromodomain-1 (unknown origin) expressed in Escherichia coli at 0.2 to 1 uM by Biolayer Interferometric analysis; method in brief: as §1
# [15] = molecular target: Bromodomain and WD repeat-containing protein 3 (Homo sapiens) (UniProt Q6RI45); experiment: Binding affinity to biotinylated BRWD3 bromodomain-2 (unknown origin) expressed in Escherichia coli at 0.2 to 1 uM by Biolayer Interferometric analysis; method in brief: as §1
# [16] = molecular target: Chromatin remodeling regulator CECR2 (Homo sapiens) (UniProt Q9BXF3); experiment: Binding affinity to biotinylated CECR2 (unknown origin) expressed in Escherichia coli at 0.2 to 1 uM by Biolayer Interferometric analysis; method in brief: as §1
# [17] = molecular target: CREB-binding protein (Homo sapiens) (UniProt Q92793); experiment: Binding affinity to biotinylated CREBBP (unknown origin) expressed in Escherichia coli at 0.2 to 1 uM by Biolayer Interferometric analysis; method in brief: as §1
# [18] = molecular target: Histone acetyltransferase p300 (Homo sapiens) (UniProt Q09472); experiment: Binding affinity to biotinylated EP300 (unknown origin) expressed in Escherichia coli at 0.2 to 1 uM by Biolayer Interferometric analysis; method in brief: as §1
# [19] = molecular target: Nucleosome-remodeling factor subunit BPTF (Homo sapiens) (UniProt Q12830); experiment: Binding affinity to biotinylated FALZ (unknown origin) expressed in Escherichia coli at 0.2 to 1 uM by Biolayer Interferometric analysis; method in brief: as §1
# [20] = molecular target: Histone acetyltransferase KAT2A (Homo sapiens) (UniProt Q92830); experiment: Binding affinity to biotinylated GCN5L2 (unknown origin) expressed in Escherichia coli at 0.2 to 1 uM by Biolayer Interferometric analysis; method in brief: as §1
# [21] = molecular target: ATPase family AAA domain-containing protein 2B (Homo sapiens) (UniProt Q9ULI0); experiment: Binding affinity to biotinylated KIAA1240 (unknown origin) expressed in Escherichia coli at 0.2 to 1 uM by Biolayer Interferometric analysis; method in brief: as §1
# [22] = molecular target: Protein polybromo-1 (Homo sapiens) (UniProt Q86U86); experiment: Binding affinity to biotinylated PB1 bromodomain-1 (unknown origin) expressed in Escherichia coli at 0.2 to 1 uM by Biolayer Interferometric analysis; method in brief: as §1
# [23] = molecular target: Protein polybromo-1 (Homo sapiens) (UniProt Q86U86); experiment: Binding affinity to biotinylated PB1 bromodomain-2 (unknown origin) expressed in Escherichia coli at 0.2 to 1 uM by Biolayer Interferometric analysis; method in brief: as §1
# [24] = molecular target: Protein polybromo-1 (Homo sapiens) (UniProt Q86U86); experiment: Binding affinity to biotinylated PB1 bromodomain-4 (unknown origin) expressed in Escherichia coli at 0.2 to 1 uM by Biolayer Interferometric analysis; method in brief: as §1
# [25] = molecular target: Protein polybromo-1 (Homo sapiens) (UniProt Q86U86); experiment: Binding affinity to biotinylated PB1 bromodomain-5 (unknown origin) expressed in Escherichia coli at 0.2 to 1 uM by Biolayer Interferometric analysis; method in brief: as §1
# [26] = molecular target: Protein polybromo-1 (Homo sapiens) (UniProt Q86U86); experiment: Binding affinity to biotinylated PB1 bromodomain-6 (unknown origin) expressed in Escherichia coli at 0.2 to 1 uM by Biolayer Interferometric analysis; method in brief: as §1
# [27] = molecular target: Histone acetyltransferase KAT2B (Homo sapiens) (UniProt Q92831); experiment: Binding affinity to biotinylated PCAF (unknown origin) expressed in Escherichia coli at 0.2 to 1 uM by Biolayer Interferometric analysis; method in brief: as §1
# [28] = molecular target: PH-interacting protein (Homo sapiens) (UniProt Q8WWQ0); experiment: Binding affinity to biotinylated PHIP (unknown origin) expressed in Escherichia coli at 0.2 to 1 uM by Biolayer Interferometric analysis; method in brief: as §1
# [29] = molecular target: SWI/SNF-related matrix-associated actin-dependent regulator of chromatin subfamily A member 2 (Homo sapiens) (UniProt P51531); experiment: Binding affinity to biotinylated SMARCA2 (unknown origin) expressed in Escherichia coli at 0.2 to 1 uM by Biolayer Interferometric analysis; method in brief: as §1
# [30] = molecular target: SWI/SNF-related matrix-associated actin-dependent regulator of chromatin subfamily A member 4 (Homo sapiens) (UniProt P51532); experiment: Binding affinity to biotinylated SMARCA4 (unknown origin) expressed in Escherichia coli at 0.2 to 1 uM by Biolayer Interferometric analysis; method in brief: as §1
# [31] = molecular target: Transcription initiation factor TFIID subunit 1 (Homo sapiens) (UniProt P21675); experiment: Binding affinity to biotinylated TAF1 bromodomain-1 (unknown origin) expressed in Escherichia coli at 0.2 to 1 uM by Biolayer Interferometric analysis; method in brief: as §1
# Chain of Transcription initiation factor TFIID subunit 1 (Homo sapiens) (P21675 whole entry): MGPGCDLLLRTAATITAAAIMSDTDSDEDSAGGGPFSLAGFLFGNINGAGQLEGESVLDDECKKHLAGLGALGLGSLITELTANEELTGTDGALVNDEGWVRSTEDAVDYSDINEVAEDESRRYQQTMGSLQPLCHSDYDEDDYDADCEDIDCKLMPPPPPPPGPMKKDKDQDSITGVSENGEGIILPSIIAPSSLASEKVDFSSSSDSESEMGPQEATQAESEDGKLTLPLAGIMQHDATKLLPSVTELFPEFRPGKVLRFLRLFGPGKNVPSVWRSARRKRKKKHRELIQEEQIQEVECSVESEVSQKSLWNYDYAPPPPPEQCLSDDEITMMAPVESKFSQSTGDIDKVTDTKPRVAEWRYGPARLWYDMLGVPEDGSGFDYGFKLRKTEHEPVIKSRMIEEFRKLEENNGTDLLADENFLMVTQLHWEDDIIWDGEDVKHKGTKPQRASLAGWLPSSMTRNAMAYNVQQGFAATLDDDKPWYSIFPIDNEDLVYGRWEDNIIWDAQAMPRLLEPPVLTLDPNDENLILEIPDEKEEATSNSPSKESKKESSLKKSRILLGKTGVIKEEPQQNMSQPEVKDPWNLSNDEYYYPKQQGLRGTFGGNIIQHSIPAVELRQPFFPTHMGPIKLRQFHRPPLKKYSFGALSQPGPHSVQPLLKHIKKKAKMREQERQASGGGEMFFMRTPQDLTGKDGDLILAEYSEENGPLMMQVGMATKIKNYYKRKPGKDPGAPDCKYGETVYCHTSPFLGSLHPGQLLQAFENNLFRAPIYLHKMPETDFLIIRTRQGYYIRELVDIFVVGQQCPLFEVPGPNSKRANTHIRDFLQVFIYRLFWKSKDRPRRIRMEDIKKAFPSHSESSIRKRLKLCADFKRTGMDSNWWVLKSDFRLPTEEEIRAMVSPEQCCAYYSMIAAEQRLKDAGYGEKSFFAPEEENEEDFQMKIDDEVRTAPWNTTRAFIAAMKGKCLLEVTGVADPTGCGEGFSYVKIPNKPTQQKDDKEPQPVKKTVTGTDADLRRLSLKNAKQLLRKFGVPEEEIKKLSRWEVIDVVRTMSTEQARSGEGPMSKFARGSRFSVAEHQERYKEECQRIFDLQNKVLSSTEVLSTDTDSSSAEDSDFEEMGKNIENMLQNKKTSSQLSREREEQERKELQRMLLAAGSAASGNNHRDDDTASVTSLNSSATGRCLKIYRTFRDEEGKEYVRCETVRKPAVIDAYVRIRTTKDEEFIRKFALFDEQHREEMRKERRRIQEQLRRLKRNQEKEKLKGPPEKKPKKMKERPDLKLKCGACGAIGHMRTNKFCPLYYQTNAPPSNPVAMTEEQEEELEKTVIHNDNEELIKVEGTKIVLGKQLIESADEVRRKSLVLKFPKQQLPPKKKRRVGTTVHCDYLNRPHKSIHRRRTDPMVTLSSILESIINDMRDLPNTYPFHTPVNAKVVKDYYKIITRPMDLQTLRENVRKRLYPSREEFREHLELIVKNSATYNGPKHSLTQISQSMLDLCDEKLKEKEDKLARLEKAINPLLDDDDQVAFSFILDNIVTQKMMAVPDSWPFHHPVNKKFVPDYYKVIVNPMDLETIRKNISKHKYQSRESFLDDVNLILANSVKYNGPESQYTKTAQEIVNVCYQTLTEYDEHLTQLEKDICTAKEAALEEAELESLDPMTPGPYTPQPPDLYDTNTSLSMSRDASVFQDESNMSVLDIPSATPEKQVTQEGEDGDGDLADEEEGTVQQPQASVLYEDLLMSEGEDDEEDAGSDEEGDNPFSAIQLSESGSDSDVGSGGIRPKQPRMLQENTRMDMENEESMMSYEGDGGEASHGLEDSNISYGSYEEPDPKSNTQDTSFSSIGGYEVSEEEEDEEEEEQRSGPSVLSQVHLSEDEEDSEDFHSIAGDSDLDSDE
# [32] = molecular target: Transcription initiation factor TFIID subunit 1 (Homo sapiens) (UniProt P21675); experiment: Binding affinity to biotinylated TAF1 bromodomain-2 (unknown origin) expressed in Escherichia coli at 0.2 to 1 uM by Biolayer Interferometric analysis; method in brief: as §1
# [33] = molecular target: Transcription initiation factor TFIID subunit 1-like (Homo sapiens) (UniProt Q8IZX4); experiment: Binding affinity to biotinylated TAF1L bromodomain-1 (unknown origin) expressed in Escherichia coli at 0.2 to 1 uM by Biolayer Interferometric analysis; method in brief: as §1
# Chain of Transcription initiation factor TFIID subunit 1-like (Homo sapiens) (Q8IZX4 whole entry, the tested form may be a part): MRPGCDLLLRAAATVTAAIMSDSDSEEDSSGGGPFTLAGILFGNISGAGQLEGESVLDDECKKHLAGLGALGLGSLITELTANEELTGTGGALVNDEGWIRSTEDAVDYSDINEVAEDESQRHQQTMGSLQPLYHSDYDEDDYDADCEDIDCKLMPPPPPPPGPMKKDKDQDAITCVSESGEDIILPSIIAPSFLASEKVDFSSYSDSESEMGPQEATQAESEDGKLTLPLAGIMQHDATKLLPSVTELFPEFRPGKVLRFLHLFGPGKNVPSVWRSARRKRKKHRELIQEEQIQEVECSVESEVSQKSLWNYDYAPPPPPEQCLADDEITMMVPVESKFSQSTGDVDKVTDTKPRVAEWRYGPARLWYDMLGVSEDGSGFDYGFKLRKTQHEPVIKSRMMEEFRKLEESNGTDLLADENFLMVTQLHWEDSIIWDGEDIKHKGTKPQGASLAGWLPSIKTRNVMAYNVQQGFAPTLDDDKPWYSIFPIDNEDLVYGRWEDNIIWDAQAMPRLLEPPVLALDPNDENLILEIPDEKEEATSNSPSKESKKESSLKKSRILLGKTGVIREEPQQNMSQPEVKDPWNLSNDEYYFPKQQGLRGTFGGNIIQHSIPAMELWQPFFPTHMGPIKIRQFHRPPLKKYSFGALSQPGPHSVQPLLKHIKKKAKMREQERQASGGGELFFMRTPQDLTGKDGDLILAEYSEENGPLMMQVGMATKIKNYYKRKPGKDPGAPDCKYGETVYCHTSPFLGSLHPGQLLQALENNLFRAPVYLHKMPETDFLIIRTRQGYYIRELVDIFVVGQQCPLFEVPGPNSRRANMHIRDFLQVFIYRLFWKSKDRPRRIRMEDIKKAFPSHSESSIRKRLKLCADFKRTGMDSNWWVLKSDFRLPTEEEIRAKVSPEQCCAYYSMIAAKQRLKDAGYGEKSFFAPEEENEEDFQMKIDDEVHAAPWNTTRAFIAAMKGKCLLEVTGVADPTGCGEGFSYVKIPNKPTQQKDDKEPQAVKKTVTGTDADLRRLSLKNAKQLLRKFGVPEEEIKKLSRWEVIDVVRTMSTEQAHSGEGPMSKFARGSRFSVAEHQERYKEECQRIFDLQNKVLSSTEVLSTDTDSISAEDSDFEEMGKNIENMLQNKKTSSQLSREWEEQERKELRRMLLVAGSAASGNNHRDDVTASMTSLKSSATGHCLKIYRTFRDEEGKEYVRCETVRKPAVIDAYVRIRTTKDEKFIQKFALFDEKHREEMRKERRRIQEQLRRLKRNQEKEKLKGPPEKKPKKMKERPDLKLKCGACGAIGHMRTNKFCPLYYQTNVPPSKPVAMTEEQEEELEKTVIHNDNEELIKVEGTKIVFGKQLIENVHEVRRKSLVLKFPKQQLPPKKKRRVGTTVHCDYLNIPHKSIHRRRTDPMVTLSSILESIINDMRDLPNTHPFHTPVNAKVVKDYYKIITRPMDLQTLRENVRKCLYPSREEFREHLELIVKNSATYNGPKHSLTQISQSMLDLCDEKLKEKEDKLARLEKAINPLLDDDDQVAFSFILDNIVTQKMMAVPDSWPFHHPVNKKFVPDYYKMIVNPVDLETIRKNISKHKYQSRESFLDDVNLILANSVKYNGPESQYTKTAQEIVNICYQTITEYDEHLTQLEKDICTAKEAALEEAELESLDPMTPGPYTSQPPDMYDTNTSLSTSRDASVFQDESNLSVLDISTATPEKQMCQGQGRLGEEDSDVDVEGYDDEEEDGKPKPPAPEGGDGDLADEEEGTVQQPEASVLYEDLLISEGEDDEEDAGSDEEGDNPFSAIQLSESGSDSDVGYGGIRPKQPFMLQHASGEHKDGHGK
# [34] = molecular target: Transcription intermediary factor 1-alpha (Homo sapiens) (UniProt O15164); experiment: Binding affinity to biotinylated TIF1 bromodomain-1 (unknown origin) expressed in Escherichia coli at 0.2 to 1 uM by Biolayer Interferometric analysis; method in brief: as §1
# [35] = molecular target: Transcription intermediary factor 1-beta (Homo sapiens) (UniProt Q13263); experiment: Binding affinity to biotinylated TRIM28 (unknown origin) expressed in Escherichia coli at 0.2 to 1 uM by Biolayer Interferometric analysis; method in brief: as §1
# [36] = molecular target: Bromodomain and WD repeat-containing protein 1 (Homo sapiens) (UniProt Q9NSI6); experiment: Binding affinity to biotinylated WDR9 (unknown origin) expressed in Escherichia coli at 0.2 to 1 uM by Biolayer Interferometric analysis; method in brief: as §1
# [37] = molecular target: Nuclear body protein SP140 (Homo sapiens) (UniProt Q13342); experiment: Binding affinity to biotinylated SP140 (unknown origin) expressed in Escherichia coli at 0.2 to 1 uM by Biolayer Interferometric analysis; method in brief: as §1
# [38] = molecular target: Transcription initiation factor TFIID subunit 1-like (Homo sapiens) (UniProt Q8IZX4); experiment: Binding affinity to biotinylated TAF1L bromodomain-2 (unknown origin) expressed in Escherichia coli at 0.2 to 1 uM by Biolayer Interferometric analysis; method in brief: as §1
# [39] = molecular target: Bromodomain adjacent to zinc finger domain protein 2B (Homo sapiens) (UniProt Q9UIF8); experiment: Binding affinity to biotinylated C-terminal Avi/His-TEV-tagged BAZ2B (unknown origin) expressed in Escherichia coli at 0.2 to 1 uM by Biolayer Interferometric analysis; method in brief: as §1
Activity [2],Activity [3],Activity [4],Activity [5],Activity [6],Activity [7],Activity [8],Activity [9],Activity [10],Activity [11],Activity [12],Activity [13],Activity [14],Activity (Peregrin (Homo sapiens)),Activity [15],Activity [16],Activity [17],Activity [18],Activity [19],Activity [20],SMILES,further results
inactive,inactive,inactive,inactive,inactive,inactive,inactive,inactive,inactive,inactive,inactive,inactive,inactive,inactive,inactive,inactive,inactive,inactive,inactive,inactive,CCCOc1ccn2c(C(C)=O)cc(-c3ccccc3S(C)(=O)=O)c2c1,Kb [1]: 0.826 ×10⁶ /M; Activity [21]: inactive; Activity [22]: inactive; Activity [23]: inactive; Activity [24]: inactive; Activity [25]: inactive; Activity [26]: inactive; Activity [27]: inactive; Activity [28]: inactive; Activity [29]: inactive; Activity [30]: inactive; Activity [31]: inactive; Activity [32]: inactive; Activity [33]: inactive; Activity [34]: inactive; Activity [35]: inactive; Activity [36]: inactive; Activity [37]: inactive
inactive,inactive,inactive,inactive,inactive,inactive,inactive,inactive,inactive,inactive,inactive,inactive,inactive,inactive,inactive,inactive,inactive,inactive,inactive,inactive,CCCOc1ccn2c(C(C)=O)cc(-c3cccc(OC)c3)c2c1,Activity [21]: inactive; Activity [22]: inactive; Activity [23]: inactive; Activity [24]: inactive; Activity [25]: inactive; Activity [26]: inactive; Activity [27]: inactive; Activity [28]: inactive; Activity [29]: inactive; Activity [30]: inactive; Activity [31]: inactive; Activity [32]: inactive; Activity [33]: inactive; Activity [38]: inactive; Activity [34]: inactive; Activity [35]: inactive; Activity [36]: inactive; Activity [37]: inactive; Activity [39]: inactive
